Measurements from ChEMBL document CHEMBL1129594 (J Med Chem, 1996).

Tests used:
Vanilloid receptor = Vanilloid receptor (Rattus norvegicus, UniProt Q9ERZ8+Q9WUD2+O35433); assay: Compound tested in vitro for [Ca2+] influx into neonatal rat dorsal root ganglia (DRG); type: functional
Mus musculus [1] = assay: In vivo tail-flick latency after peroral administration in mouse as an evaluation of antinociceptive potency; type: functional; conditions: po
Mus musculus [2] = assay: In vivo tail-flick latency after subcutaneous administration in mouse as an evaluation of antinociceptive potency; type: functional; conditions: sc
Cavia porcellus [3] = assay: Threshold dose required to cause increase in airway opening pressure […] of guinea pig after intravenous administration
Mus musculus [4] = assay: Compound tested for in vivo writhing antinociceptive assay in mouse after subcutaneous administration; type: functional; conditions: sc
Summary of the method: (§1)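 Female CD-1 mice (20 g), kept on 12 h light/12 h dark and fasted overnight, 10 per group. Drug or vehicle was given sc or orally 55 min before ip acetic acid (0.3 mL, 200 mM). Abdominal constrictions were counted over the 5 min starting 5 min after acid. Effect was taken as the drug/vehicle writhe ratio, and ED50 (dose halving writhes) came from a logistic fit with standard error.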

Cavia porcellus [5] = assay: Threshold dose required to cause increase in airway opening pressure […] of guinea pig after intravenous administration; type: functional
Summary of the method: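 Dunkin-Hartley guinea pigs (400-450 g, n = 4 per group) under urethane (2 g/kg), held at 37 °C. Carotid cannula for blood pressure, jugular cannula for iv drug. Tracheal cannula with ventilation at 60 strokes/min and 10 mL/kg tidal volume. Airway opening pressure was read by differential transducer on the tracheal side arm. Threshold iv dose raising Pao was recorded.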

Mus musculus [6] = assay: Compound tested for in vivo writhing antinociceptive assay in mouse after peroral administration; type: functional; conditions: po; summary of the method: as §1

Q: For `COc1cc(C/N=C(\S)NCCc2ccc(C(C)(C)C)cc2)ccc1OCCN`, which EC50 (Vanilloid receptor) is on record?
A: 710 nM

Q: How did the EC50 (Vanilloid receptor) turn out when `COc1cc(C/N=C(\S)NCCc2ccc(Cl)cc2)ccc1OCCN(C)C` was run?
A: 3520 nM

Q: With `COc1cc(C/N=C(\S)NCCc2ccc(Cl)cc2Cl)ccc1O` as the compound, how does the EC50 (Vanilloid receptor) read?
A: 130 nM

Q: Which EC50 (Vanilloid receptor) does the source give for `COc1cc(CN/C(S)=N/C=C\c2ccc(Cl)cc2)ccc1O` here?
A: 41 nM

Q: How did the EC50 (Vanilloid receptor) turn out when `COc1cc(C/N=C(\S)NCCc2ccc(Cl)cc2)ccc1OCC[N+](C)(C)C.O=C([O-])C(F)(F)F` was run?
A: > 100000 nM

Q: `CCOC(=O)NCCOc1ccc(C/N=C(\S)NCCc2ccc(Cl)cc2)cc1OC` was tested. Which EC50 (Vanilloid receptor) did it give?
A: 6140 nM

Q: `CCCCCCCC/C=C\CCCCCCCC(=O)NCc1ccc(OCCN)c(OC)c1` was tested. Which ED50 (Mus musculus [1]) did it give?
A: 184 µmol/kg

Q: What about the ED50 (Mus musculus [2]) of the same compound?
A: 6.3 µmol/kg

Q: What about the Dose (Cavia porcellus [3]) of the same compound?
A: >0.1 µM/kg

Q: And the ED50 (Mus musculus [4])?
A: 3.06 µmol/kg

Q: `COc1cc(C/N=C(\S)NCCc2ccccc2)ccc1OCCN` was tested. Which EC50 (Vanilloid receptor) did it give?
A: 2720 nM

Q: With `COc1cc(C/N=C(\S)NCCc2ccc(F)cc2)ccc1OCCN` as the compound, how does the EC50 (Vanilloid receptor) read?
A: 2300 nM

Q: `COc1cc(CNC(=S)NCc2ccc(C(C)(C)C)cc2)ccc1O` was tested. Which EC50 (Vanilloid receptor) did it give?
A: 510 nM

Q: How did the EC50 (Vanilloid receptor) turn out when `COc1cc(C/N=C(\S)NCCc2ccc(Cl)cc2)ccc1OCCNC(C)=O` was run?
A: 5130 nM

Q: For `COc1cc(C/N=C(\S)NCCc2ccc(Cl)cc2Cl)ccc1OCCN`, which EC50 (Vanilloid receptor) is on record?
A: 320 nM

Q: With `COc1cc(CN/C(S)=N/C=C/c2ccc(Cl)cc2)ccc1O` as the compound, how does the EC50 (Vanilloid receptor) read?
A: 410 nM

Q: Which results are given for `COc1cc(C/N=C(\S)NCc2ccc(C(C)(C)C)cc2)ccc1OCCN`?
A: Dose (Cavia porcellus [5]): 0.062 µM/kg; EC50 (Vanilloid receptor): 170 nM; ED50 (Mus musculus [1]): 1.45 µmol/kg; ED50 (Mus musculus [2]): 0.4 µmol/kg; ED50 (Mus musculus [4]): 0.49 µmol/kg; ED50 (Mus musculus [6]): 2.55 µmol/kg

Q: `COc1cc(C/N=C(\S)NCCc2ccc(Cl)cc2)ccc1OCCN1C(=O)c2ccccc2C1=O` was tested. Which EC50 (Vanilloid receptor) did it give?
A: 53000 nM

Q: How did the EC50 (Vanilloid receptor) turn out when `COc1cc(C/N=C(\S)NCCc2ccccc2)ccc1O` was run?
A: 480 nM

Q: With `CNCCOc1ccc(C/N=C(\S)NCCc2ccc(Cl)cc2)cc1OC` as the compound, how does the EC50 (Vanilloid receptor) read?
A: 7030 nM

Q: With `COc1cc(C/N=C(\S)NCCc2ccc(Cl)cc2)ccc1OCCN` as the compound, how does the Dose (Cavia porcellus [5]) read?
A: 0.137 µM/kg

Q: And the ED50 (Mus musculus [1])?
A: 22.9 µmol/kg

Q: And the ED50 (Mus musculus [2])?
A: 4.8 µmol/kg

Q: What about the ED50 (Mus musculus [4]) of the same compound?
A: 3.32 µmol/kg

Q: And the ED50 (Mus musculus [6])?
A: 11.4 µmol/kg

Q: For `COc1cc(C/N=C(\S)NCCc2ccc(Cl)cc2)ccc1OCCNC(=O)OC(C)(C)C`, which EC50 (Vanilloid receptor) is on record?
A: 3000 nM

Q: With `COc1cc(C/N=C(\S)NCCc2ccc(F)cc2)ccc1O` as the compound, how does the EC50 (Vanilloid receptor) read?
A: 130 nM

Q: `COc1cc(C/N=C(\S)NCCc2ccc(Cl)cc2)ccc1O` was tested. Which Dose (Cavia porcellus [5]) did it give?
A: 0.025 µM/kg

Q: What about the EC50 (Vanilloid receptor) of the same compound?
A: 56 nM

Q: What about the ED50 (Mus musculus [1]) of the same compound?
A: 370 µmol/kg

Q: And the ED50 (Mus musculus [2])?
A: 11.8 µmol/kg

Q: And the ED50 (Mus musculus [4])?
A: 10.1 µmol/kg

Q: For `COc1cc(CNC(=O)CCCC/C=C/C(C)C)ccc1O` [CAPSAICIN], which Dose (Cavia porcellus [5]) is on record?
A: 0.018 µM/kg

Q: What about the ED50 (Mus musculus [1]) of the same compound?
A: 962 µmol/kg

Q: What about the ED50 (Mus musculus [2]) of the same compound?
A: 10.3 µmol/kg

Q: What about the ED50 (Mus musculus [4]) of the same compound?
A: 5.72 µmol/kg

Q: What does the source list for `CCCCCCCC/C=C\CCCCCCCC(=O)NCc1ccc(O)c(OC)c1` [OLVANIL]?
A: ED50 (Mus musculus [1]): > 400 µmol/kg; ED50 (Mus musculus [2]): 11.3 µmol/kg; Dose (Cavia porcellus [3]): >0.1 µM/kg; ED50 (Mus musculus [4]): 2.1 µmol/kg
